# Screens (PubChem BioAssay)
# Compounds with a hit are over-represented: about 3.4% of the library has one in this group of screens.
# MEKK2mut PB1 HTS: signal of MEK5 binding to mutant human MEKK2 PB1 domain | bead flow cytometry, Alexa488-MEK5 binding to MEKK2 mutant | percent response, % at 10 µM | 290,000 tested, 0.35% active | AID 1530; in the data active = percent response above about 24%, passing the limit was not always enough
# MEKK3 PB1 HTS: MEKK3-MEK5 PB1 interaction, increase or decrease | Q99759 | bead-based flow cytometry, Alexa488-MEK5 binding to MEKK3; actives lie on both sides; 0 = blocked by unlabeled MEK5, 100 = vehicle | binding response (% of control), % at 10 µM | 290,000 tested, 1.4% active;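 active = binding response more than 3 SD above or below the average of its plate-row segment, actives on both sides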;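 also: Alexa488 bead fluorescence after subtracting the streptavidin-only scavenger bead signal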
# Target sequence (Q99759 whole entry, looked up): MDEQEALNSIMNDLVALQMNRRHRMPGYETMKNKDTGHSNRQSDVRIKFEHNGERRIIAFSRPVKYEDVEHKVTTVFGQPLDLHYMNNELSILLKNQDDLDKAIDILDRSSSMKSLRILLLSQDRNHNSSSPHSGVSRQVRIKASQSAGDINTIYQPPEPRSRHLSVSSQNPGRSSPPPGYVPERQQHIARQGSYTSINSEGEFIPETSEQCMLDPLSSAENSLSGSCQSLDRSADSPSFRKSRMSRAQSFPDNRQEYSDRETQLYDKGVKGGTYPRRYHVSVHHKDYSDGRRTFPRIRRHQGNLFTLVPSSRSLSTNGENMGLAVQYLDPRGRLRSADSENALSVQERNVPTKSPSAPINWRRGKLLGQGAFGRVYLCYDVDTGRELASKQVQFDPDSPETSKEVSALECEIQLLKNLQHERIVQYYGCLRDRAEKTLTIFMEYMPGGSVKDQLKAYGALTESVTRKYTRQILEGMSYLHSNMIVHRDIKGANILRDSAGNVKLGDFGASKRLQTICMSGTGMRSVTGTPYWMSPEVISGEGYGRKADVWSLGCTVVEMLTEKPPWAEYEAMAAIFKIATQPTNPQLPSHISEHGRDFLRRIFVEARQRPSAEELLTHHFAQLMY
# MEKK2wt PB1 HTS: raises or lowers MEK5 binding to wildtype human MEKK2 PB1 domain | bead flow cytometry, Alexa488-MEK5 binding to MEKK2 WT; actives lie on both sides | binding response (% of control), % at 10 µM | Q9Y2U5 | 290,000 tested, 1.1% active; in the data active = binding response below about 67% or above about 130%
# VIM-2 inhibitor: inhibitors of Pseudomonas aeruginosa VIM-2 metallo-beta-lactamase; purified VIM-2, nitrocefin hydrolysis, epi-absorbance fluorescence; inhibition, % at 5.6 µM; 290,000 tested, 0.89% active; AID 1527;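 active = inhibition above the mean of all tested compounds plus 3 SD, cutoff set per screening run, cut at about 7.5% in these data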;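 also: red hydrolysis product quenches plate fluorescence so inhibitors raise well fluorescence; 0% = enzyme with DMSO and 100% = DMSO without enzyme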
# IMP-1 inh: inhibitors of Pseudomonas aeruginosa IMP-1 metallo-beta-lactamase; purified IMP-1, nitrocefin hydrolysis, epi-absorbance fluorescence; 290,000 tested, 0.45% active; AID 1556; inhibition, % at 5.6 µM;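 active = inhibition above the mean plus 3 SD of all compounds in the same screening run, cut at about 4.5% in these data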;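 also: 0% = IMP-1 with DMSO and 100% = DMSO wells lacking enzyme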
#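 Material – recombinant IMP-1 enzyme, purified · Amount – IMP-1 0.2 nM before substrate addition · Medium – HEPES buffer pH 7.1 with ZnSO4 and Brij 35 · Timing – 25 °C, 15 min preincubation, 25 min reaction · Measured by – plate fluorescence quenching by hydrolysis product, ex 480/em 530 nm · Read-out – percent enzyme inhibition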
# MEKK2wt confirm: raises or lowers MEK5 binding to wildtype human MEKK2, retest; bead flow cytometry, Alexa488-MEK5 binding to MEKK2 WT; actives lie on both sides; shares compounds with MEKK3 PB1 HTS; binding response (% of control), % at 10 µM; AID 1892; 5,900 tested, 2.4% active; in the data active = binding response below about 16% or above about 210%; inactive = in between
# MEKK2mut confirm: signal of MEK5 binding to mutant human MEKK2, retest. shares compounds with MEKK3 PB1 HTS. bead flow cytometry, Alexa488-MEK5 binding to MEKK2 mutant. percent response, % at 10 µM. 5,900 tested, 2% active. AID 1893; in the data active = percent response mostly above about 71%, no sharp cut-off; inactive = mostly below about 38%;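 also: higher means compound restores mutant binding toward wildtype level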
# MEKK3 confirm: confirmation of inhibitors of MEK5 binding to human MEKK3. 5,900 tested, 1.8% active. shares compounds with MEKK3 PB1 HTS. bead flow cytometry, Alexa488-MEK5 binding to MEKK3; hits give low values. binding response (% of control), % at 10 µM;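 active = binding response below 72% of control, or above a set upper limit, though filed actives all read lower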;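 also: 100% = DMSO only wells and 0% = binding blocked by excess unlabeled MEK5; lower values mean stronger disruption of MEK5 binding to MEKK3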
# * = called active by the depositor; nt = no result given; [ ] = remark or other dose.
SMILES,MEKK2mut PB1 HTS,MEKK3 PB1 HTS,MEKK2wt PB1 HTS,VIM-2 inhibitor,IMP-1 inh,MEKK2wt confirm,MEKK2mut confirm,MEKK3 confirm
CC(C)CCN(C(=S)Nc1cccc(F)c1)C(C)c1cccs1 (configuration not stated),-13.0,46.0*[inhibitor],59.0,-0.3,0.1,104.0,-5.0,103.0
COc1cc(OC)c(S(=O)(=O)N2CCN(C(=O)c3ccccc3F)CC2)cc1NC(C)=O,-7.0,97.0,94.0,-0.1,0.8,nt,nt,nt
Cc1ccc2nc(N(CCCN(C)C)C(=O)c3cc4ccccc4oc3=O)sc2c1,1.0,104.0,117.0,-1.4,-0.1,nt,nt,nt
COc1ccc(C(CCNCc2ccc(N(C)C)cc2)c2ccccc2OC)cc1 (configuration not stated),22.0,108.0,148.0*,0.5,-2.7,142.0,18.0,105.0
O=C(NCc1ccc(Cl)cc1)C(=O)NCC1OCCN1C(=O)c1cccs1 (configuration not stated),1.0,153.0*,111.0,-0.4,-0.9,102.0,3.0,99.0
CN1CCc2c(sc3c2C(=O)NC(c2cccs2)N3)C1 (configuration not stated),7.0,103.0,104.0,-1.1,1.2,nt,nt,nt
O=C(NCc1ccccc1)C1Cc2ccccc2CN1C(=O)c1ccco1 (configuration not stated),-11.0,100.0,97.0,-2.5,-1.9,nt,nt,nt
COc1ccccc1C(=O)Nc1ccc2c(c1)nc(CN1CCN(C(C)=O)CC1)n2C,-12.0,67.0*[inhibitor],68.0,-1.8,-6.0,106.0,3.0,104.0
O=C(CCCN1C(=O)/C(=C/c2cccc(Br)c2)SC1=S)N1CCOCC1,-1.0,95.0,96.0,-2.5,-2.9,nt,nt,nt
CS(=O)(=O)N(CC(=O)NCc1ccc(Cl)cc1)C1CCCCC1,4.0,98.0,100.0,-3.5,-5.6,nt,nt,nt
N#C/C(=C\C1=C(N2CCOCC2)C(=C\c2ccc(Cl)cc2)/CC1)C(=O)Nc1ccccc1F,-9.0,7.0*[inhibitor],nt,-5.3,0.9,72.0,-19.0,73.0
O=C1CC(c2ccccc2)CN1C(=O)c1cccnc1 (configuration not stated),6.0,141.0*,124.0,-5.7,-1.3,102.0,0.0,99.0
COc1ccc2c(c1)nc(SCC(C)O)n2C (configuration not stated),4.0,132.0*,108.0,-1.1,-2.8,102.0,11.0,105.0
CC(=O)Nc1sc(/C(C#N)=C\c2cccc(Cl)c2)nc1-c1ccc(C)cc1,26.0,107.0,13.0*[inhibitor],-2.2,-3.2,99.0,-4.0,106.0
CCN(CC)S(=O)(=O)c1cc(OCC(N)=O)c(C)cc1Cl,3.0,102.0,105.0,-0.5,-2.9,nt,nt,nt
CN1CCN(C(c2ccc(C(F)(F)F)cc2)c2cc(Cl)c3cccnc3c2O)CC1 (configuration not stated),12.0,105.0,130.0,-4.5,-2.0,nt,nt,nt
CCOCCCn1c(=S)[nH]c2cc(C(=O)N3CCN(C)CC3)ccc2c1=O,-14.0,70.0*[inhibitor],80.0,-1.6,-3.4,93.0,-11.0,95.0
CCN(CC)CCN(C(=O)c1ccc(C(=O)c2ccccc2)cc1)c1nc2ccc(OC)cc2s1,37.0*,113.0,172.0*,-1.6,-0.2,163.0,31.0,105.0
O=C(O)c1cc(N/N=C/c2ccc(OCc3ccccc3)cc2)ccc1Cl,134.0*,112.0,186.0*,-4.0,-0.7,99.0,1.0,102.0
COc1ccc(C[C@H]2CN3C(=NC[C@@H]3Cc3ccccc3)N2CCNC(=O)CCC2CCCCC2)cc1,40.0,110.0,179.0*,-2.0,-1.8,134.0,19.0,106.0
O=C1c2ccccc2NC2(CCCCC2)N1N=C1CCCCC1,-1.0,75.0*[inhibitor],90.0,-1.0,-1.0,102.0,2.0,104.0
O=C(Nc1ccc(F)c(Cl)c1)Nc1csc2ccccc12,34.0,104.0,191.0*,-0.4,-3.3,164.0,26.0,107.0
CCn1c2ccccc2c2nnc(SCc3ccccc3)nc21,9.0,121.0,111.0,-2.5,-1.6,nt,nt,nt
CCOC(=O)CCC(=O)NCc1ccc2[nH]c(C)cc2c1,-5.0,82.0*[inhibitor],81.0,0.6,1.9,94.0,0.0,100.0
COCc1nnc(NS(=O)(=O)c2ccccc2)s1,5.0,104.0,106.0,-7.3,-3.2,nt,nt,nt
SMILES,MEKK2mut PB1 HTS,MEKK3 PB1 HTS,MEKK2wt PB1 HTS,VIM-2 inhibitor,IMP-1 inh,MEKK2wt confirm,MEKK2mut confirm,MEKK3 confirm
CCCSc1nnc(CSc2nc3ccccc3s2)n1-c1ccccc1,9.0,113.0,111.0,-3.2,-2.7,nt,nt,nt
Cc1ccc(S(=O)(=O)Nc2ccc(-c3nc4ccc(C)cc4s3)cc2)cc1,0.0,151.0*,107.0,-2.2,-2.2,106.0,3.0,105.0
CCOC(=O)CCC(=O)NCc1ccc2c(c1)cc(C)n2C,-4.0,74.0*[inhibitor],77.0,-4.9,-1.8,98.0,2.0,98.0
O=C(NCN1CCc2ccccc2C1)c1cnccn1,-1.0,94.0,97.0,-3.0,-3.7,nt,nt,nt
Cc1cc(NC(=O)CSc2nnc(N)s2)c([N+](=O)[O-])cc1C,-4.0,65.0*[inhibitor],77.0,-2.1,-2.3,97.0,-2.0,99.0
CCc1cccc(CC)c1NC(=O)C1CC(=O)N(c2ccc3c(c2)OCCO3)C1 (configuration not stated),1.0,105.0,104.0,0.9,-0.3,nt,nt,nt
Cn1cccc1CC(=O)NNC(=O)Nc1cccc(Cl)c1,-1.0,129.0*,105.0,-1.8,-2.8,106.0,5.0,104.0
Cc1c(CCOC(=O)CC23CC4CC(CC(C)(C4)C2)C3)sc[n+]1CC(=O)c1ccccc1,6.0,108.0,153.0*,-2.3,-1.6,155.0,7.0,101.0
O=C(CN1C(=O)C2CCCN2C(=O)c2ccccc21)Nc1ccccc1-n1cccc1 (configuration not stated),2.0,105.0,107.0,-3.4,-5.7,nt,nt,nt
CC(C)c1ccc(NS(=O)(=O)c2ccc(-n3cccn3)cc2)cc1,-2.0,97.0,94.0,-2.7,-3.7,nt,nt,nt
Cc1ccc(C2=N/C(=C/c3cccs3)C(=O)N2Nc2ccccc2)cc1,-15.0,81.0,52.0*[inhibitor],-2.4,-1.3,55.0,-18.0,91.0
CCN1CCN(Cc2ccc(NC(=O)c3ccc(C)c(NC(=O)c4nccnc4N)c3)cc2C(F)(F)F)CC1,9.0,107.0,113.0,nt,nt,nt,nt,nt
CC(C)c1ccc(NC(=O)CSc2ncccc2C(=O)Oc2cccc([N+](=O)[O-])c2)cc1,0.0,148.0*,106.0,-2.0,-3.2,99.0,-2.0,97.0
COc1ccc(S(=O)(=O)N2CCCCC2)cc1NC(=O)Cc1c[nH]c2ccccc12,3.0,101.0,97.0,-3.0,-1.5,nt,nt,nt
NS(=O)(=O)c1ccc(CCNCc2cc(Br)ccc2OCc2ccccc2)cc1,8.0,112.0,145.0*,1.0,-3.0,120.0,5.0,103.0
